Assay outcomes deposited in PubChem by Johns Hopkins Ion Channel Center.
Hits are enriched below; roughly 3.5% of the tested compounds scored in any of these assays.
MrgX1 agonist: agonists of human MrgX1 receptor, primary screen, HEK293 cells, Fluo-4 calcium flux; 0.44% of 310,000 active; B-score at 10 µM; Fluo-4 calcium fluorescence, agonist mode; hits give high values;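 active = calcium response B-score plate-corrected fluorescence ratio at least 3 library SD, with starting fluorescence B-score inside 5 SD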
Target sequence (Q96LB2 whole entry, looked up): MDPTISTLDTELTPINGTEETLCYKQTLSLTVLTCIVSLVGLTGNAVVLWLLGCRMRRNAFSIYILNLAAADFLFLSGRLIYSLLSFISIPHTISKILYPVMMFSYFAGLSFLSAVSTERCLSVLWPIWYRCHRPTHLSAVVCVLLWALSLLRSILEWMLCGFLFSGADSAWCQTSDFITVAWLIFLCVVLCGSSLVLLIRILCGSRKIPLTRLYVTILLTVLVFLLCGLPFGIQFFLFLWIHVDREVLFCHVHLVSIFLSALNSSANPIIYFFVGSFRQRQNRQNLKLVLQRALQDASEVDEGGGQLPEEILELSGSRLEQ
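Material: HEK293 cells stably expressing human MrgX1 receptor | Quantity: 15,000 cells per well | Times: Cells plated overnight, dye loaded 0.5 h 37 °C, 0.5 h room temperature | Measured by: Kinetic Fluo-4 NW fluorescence of intracellular calcium | Control set: Positive and negative controls per plate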
RGS4 pot: RGS4 potentiators or activators, primary screen, cell-based, HEK293 M3R inducible RGS4, calcium flux | carbachol calcium flux Fluo4; hits give low values | B-score at 10 µM | 0.92% of 310,000 active | AID 463111, 2010;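 active = B-score of the integrated calcium signal more than 4 SD below the library mean, with starting fluorescence not abnormally high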;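 also: negative B-score means reduced calcium response which marks RGS4 activation or potentiation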
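Detection: kinetic calcium fluorescence imaging with Fluo4-AM dye, 2 µM / Material: HEK293 cells with stable M3R and inducible RGS4 / Schedule: recording 10 s baseline at 1 Hz, 100 s post-agonist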
MrgX1 PAM: positive allosteric modulators of MrgX1, primary screen, HEK293 cells, Fluo-4 calcium flux. AID 588675, 2011. 0.63% of 310,000 active. FDSS; hits give high values. Mas-related G-protein coupled receptor member X1 (Homo sapiens), Q96LB2. B-score at 10 µM;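 active = plate-corrected calcium response at least 3 library SD above typical, normal starting fluorescence, not activating the receptor alone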;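 also: compound read alongside a low EC10 to EC30 dose of BAM8-22 agonist; peak minus trough fluorescence over baseline measured at the second addition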
RGS4 inh: RGS4 inhibitors, primary screen, cell-based, HEK293 M3R inducible RGS4, calcium flux; Fluo-4 calcium flux; hits give high values; triggered by carbachol at its EC20; B-score at 10 µM; 0.45% of 310,000 active;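 active = B-score, a plate-corrected calcium signal, over three deviations above library mean, with baseline fluorescence within five deviations of library mean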;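 also: RGS4 expression induced by doxycycline in cells with stable M3 receptor; B-score is computed from the integrated fluorescence ratio over baseline after carbachol; higher B-score means a larger calcium signal and so more RGS4 inhibition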
Target sequence (P49798 whole entry, looked up): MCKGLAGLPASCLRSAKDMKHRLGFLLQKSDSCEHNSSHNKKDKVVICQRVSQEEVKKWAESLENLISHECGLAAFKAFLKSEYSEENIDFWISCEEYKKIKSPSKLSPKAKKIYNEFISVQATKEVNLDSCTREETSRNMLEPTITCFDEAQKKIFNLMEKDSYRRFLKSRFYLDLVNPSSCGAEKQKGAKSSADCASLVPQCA
MrgX1 antagonist: antagonists of human MrgX1 receptor, primary screen, HEK293 cells, Fluo-4 calcium flux | Mas-related G-protein coupled receptor member X1 (Homo sapiens), Q96LB2 | BAM8-22 antagonism; hits give low values | B-score at 10 µM | 1.3% of 310,000 active;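 active = calcium-response B-score plate-corrected more than 3 library SD below zero, starting fluorescence within 5 deviations, no agonist response on first addition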;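 also: peak minus trough fluorescence over baseline after final BAM8-22 challenge near maximal dose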
Hits are given with their value; 0 = inactive; - = no result given.

SMILES	MrgX1 agonist	RGS4 pot	MrgX1 PAM	RGS4 inh	MrgX1 antagonist
O=C(NC(NC(=S)Nc1ccc(Cl)cc1Cl)C(Cl)(Cl)Cl)c1cccc([N+](=O)[O-])c1 (stereo unspecified)	0	-7.23	0	0	0
O=c1cc(-c2ccccc2)c2c(O)cc(O)cc2o1	29.5	0	0	0	0
CC(C)(C)c1ccc(C(=O)NC2CCS(=O)(=O)C2)cc1 (stereo unspecified)	0	0	0	0	0
CCOC(=O)C1CCN(c2cc3c(cc2NC(=O)c2cc(OC)ccc2Br)n(C)c(=O)n3C)CC1	0	0	0	0	0
Cc1ccc(S(=O)(=O)N2[C@@H](c3ccccc3F)C(C(=O)O)=CC[C@H]2c2ccc3c(c2)OCO3)cc1	0	-	14.1	-	0
O=C(Nc1ccc2c(c1)OCO2)c1c[nH]c(=O)n(-c2ccc(F)cc2)c1=O	0	0	0	0	0
O=C(O)COc1ccccc1/C=N/NC(=O)CSc1nnc(SCc2cccc3ccccc23)s1	0	0	0	0	0
O=C(O)c1ccc(N/N=C/C2=C(N3CCOCC3)C(=C\c3ccccc3)/CC2)cc1	34.3	0	0	0	0
CCC(=O)C1CCCN(C(=O)CCc2nnc(-c3ccc(C(C)=O)s3)o2)C1 (stereo unspecified)	0	0	0	0	0
O=C(Nc1ccc(CN2CCOCC2)cc1)c1ccc(Cl)cc1	0	0	0	0	0
O=C(NCCCN1CCOCC1)c1ccccc1N1C(=O)[C@@H]2Cc3c([nH]c4ccccc34)C(c3ccc(F)cc3)N2C1=O (stereo partly specified)	0	0	0	0	0
CCN1C(=S)SC(=O)C1=C1C=C(C)N(CCO)C(C)=C1	38.3	0	0	0	0
Cc1ccccc1OCCNc1cc(N2CCNCC2)ccc1[N+](=O)[O-]	26.9	0	0	5.08	0
COc1ccc(NC(=O)CN(C)C(=O)c2cc(-c3ccncc3)nc3ccccc23)cc1	0	0	0	0	0
COc1ccc(C)cc1Nc1n[n+](-c2ccccc2)c(-c2ccc(N(C)C)cc2)s1	33.6	0	0	0	0
O=C(Nc1ccc(OC(F)(F)F)cc1)Nc1cccc([N+](=O)[O-])c1	0	0	0	0	-6.6
O=C(c1cc(-c2ccco2)nc2ccccc12)N1CCN(c2ccc(F)cc2)CC1	0	0	0	0	0
COc1ccc(/C=C/C(=O)N(Cc2cccs2)C2CCS(=O)(=O)C2)cc1 (stereo unspecified)	0	-7.5	0	0	0
COc1cccc(OCc2cc(C(=O)N(Cc3ccccc3)CC3CC3)no2)c1	0	0	0	0	0
O=C(COc1ccc(Cl)cc1Cl)Nc1ccc(CN2CCOCC2)cc1	0	0	0	0	0
C=C(C)[C@@H]1CCC2(C(=O)O)CC[C@]3(C)[C@H](CC[C@@H]4[C@@]5(C)CCC(=O)C(C)(C)[C@@H]5CC[C@]43C)[C@@H]12 (stereo partly specified)	0	0	0	0	-8.3
COc1ccc(NS(=O)(=O)c2cccc(C(=O)NCC(c3ccccc3)N(C)C)c2)cc1 (stereo unspecified)	0	0	0	0	-5
COc1ccc(-c2nn(-c3ccccc3)cc2/C=N/NC(=O)c2cccc(S(=O)(=O)Nc3ccccc3Cl)c2)cc1	0	0	0	0	-5
Cc1ccc([N+](=O)[O-])cc1NC(=S)NCCc1ccccc1	0	0	0	0	0
Cc1c(C(=O)N/N=C/C(C)C)[nH]c2c([N+](=O)[O-])cccc12	0	0	0	0	0
SMILES	MrgX1 agonist	RGS4 pot	MrgX1 PAM	RGS4 inh	MrgX1 antagonist
CCN(CC(=O)NCc1cccs1)C(=O)C1CC(=O)N(c2ccc(OC)cc2OC)C1 (stereo unspecified)	0	0	0	0	-4.8
CCN(CC)CCCNC(=O)c1cc2c(=O)n(CC)c3ccccc3c2s1	0	0	0	0	0
Cc1ccc(NC(=O)CN2C(=O)S/C(=C/c3ccc(-c4cc(C(=O)O)ccc4C)o3)C2=O)cc1C	0	0	0	0	0
Cc1ccc(S(=O)(=O)N2[C@@H](c3ccccc3F)C(C(=O)O)=CC[C@H]2c2cccc(Cl)c2)cc1	0	-	10.8	-	0
COCCOC(=O)/C(=C\c1cc(C(C)(C)C)c(O)c(C(C)(C)C)c1)C(C)=O	0	0	6.6	0	0
C/C(=N\NC(=O)c1cccnc1)c1cc2ccccc2o1	0	0	0	0	-7.6
CC1=C(C(=O)c2ccccc2)C(c2ccc(O)cc2)NC(=S)N1 (stereo unspecified)	0	0	0	0	0
O=C(OCCN1CCN(C2=NS(=O)(=O)c3ccccc32)CC1)c1ccccc1F	0	0	0	0	0
O=C(c1ccc(COc2ccc(Cl)cc2Cl)o1)N1CCCC1	0	-7.58	0	0	0
CC(CN1CCCCC1)OC(=O)/C=C/c1ccccc1 (stereo unspecified)	0	0	0	0	0
O=C(Nc1nc(-c2cccs2)cs1)c1ccc(Cl)cc1	0	0	0	0	0
Cc1cc(C(=O)O)ccc1-n1c(C)cc(C=C2C(=O)c3ccccc3C2=O)c1C	29.4	0	0	0	0
Nc1cc(OCC(F)(F)F)cc([N+](=O)[O-])c1	0	0	0	0	0
Cc1ccccc1NC(=O)c1ccc2c(c1)OCCO2	0	0	0	0	0
Cc1ccc2nc(N(CCCN(C)C)C(=O)c3ccc(S(=O)(=O)N4CCc5ccccc5C4)cc3)sc2c1	0	-7.8	0	0	0
COc1cc(/C=C2\SC(=S)N(CCC(=O)Nc3cccc(O)c3)C2=O)cc(OC)c1OC	0	-8.1	0	0	-4.6
O=C(CNC1CCCCCC1)Nc1ccc(N2CCCC2)cc1	0	0	0	0	0
O=C(COc1ccc(Cl)cc1Cl)Nc1ccc(CN2CCCCC2)cc1	0	-7.14	0	0	0
C=C(C)COc1ccc(-c2[nH]ncc2-c2ccc(OC)cc2)c(O)c1	0	0	0	0	0
O=[N+]([O-])c1ccc(N/N=C/c2sc(N3CCOCC3)nc2-c2ccccc2)c(S(=O)(=O)Nc2ccc(Cl)cc2)c1	-	-7.5	-	0	-
Cc1cccc(C(=O)NCCCNC(=O)c2cccnc2)c1	0	0	0	0	0
COCCN(C(=O)CCC(=O)Nc1nccs1)C(C(=O)NCCC(C)C)c1ccc(OC)cc1 (stereo unspecified)	0	0	0	0	0
O=C1NC(=S)/C(=C\c2ccc(-c3ccccc3Cl)o2)S1	0	-7.4	0	0	0
COc1ccc(CN(C)C(=O)c2cccc(NS(=O)(=O)c3ccccc3)c2)cc1F	0	0	0	0	0
O=C(OCc1ccc([N+](=O)[O-])cc1)c1ccc2ccccc2n1	0	0	0	0	0
NS(=O)(=O)c1ccc(CCNC(=O)C2CCCN2S(=O)(=O)c2cccc3nsnc23)cc1 (stereo unspecified)	0	0	0	0	0
